From the M2OR odorant receptor database
Substitutions are numbered along the chain they refer to.

Assays:
Details in all cases: stereoisomer not certain
OR5K3 (Homo sapiens) = target: T1, OR5K3 (Homo sapiens) (UniProt A6NET4)
T1 sequence (whole entry): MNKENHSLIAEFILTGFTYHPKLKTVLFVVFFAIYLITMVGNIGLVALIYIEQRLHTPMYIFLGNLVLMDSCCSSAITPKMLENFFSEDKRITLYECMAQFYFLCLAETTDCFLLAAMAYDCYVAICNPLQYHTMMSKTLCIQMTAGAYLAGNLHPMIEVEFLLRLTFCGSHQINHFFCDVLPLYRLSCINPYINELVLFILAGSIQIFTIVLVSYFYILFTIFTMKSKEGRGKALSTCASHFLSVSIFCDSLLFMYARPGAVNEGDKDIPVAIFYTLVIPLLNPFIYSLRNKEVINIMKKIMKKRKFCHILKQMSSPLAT
In short: (§1)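 Values were gathered from published papers (main text and supplementary material), with extra details requested from the original authors when needed, and checked for typos and inconsistencies. Each receptor–molecule pair is called responsive (active) if the original authors judged the measured signal statistically different from baseline, and non-responsive (inactive) otherwise. Assay methods varied by source, often transient mammalian cell-line luciferase assays. Recorded details include cell line, G-protein, co-transfected protein and tags.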

OR5K4 (Homo sapiens) = target: T2, OR5K4 (Homo sapiens) (UniProt A6NMS3)
T2 sequence (whole entry): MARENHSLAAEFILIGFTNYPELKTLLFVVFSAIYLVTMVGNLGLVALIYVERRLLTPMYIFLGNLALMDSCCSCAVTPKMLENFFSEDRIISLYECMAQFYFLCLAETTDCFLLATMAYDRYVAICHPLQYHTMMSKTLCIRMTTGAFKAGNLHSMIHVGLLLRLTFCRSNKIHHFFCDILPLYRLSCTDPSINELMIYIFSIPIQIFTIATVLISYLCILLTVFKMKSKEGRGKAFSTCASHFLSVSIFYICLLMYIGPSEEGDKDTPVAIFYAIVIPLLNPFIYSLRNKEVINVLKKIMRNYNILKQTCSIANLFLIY
In short: as §1

OR5L1 (Homo sapiens) = target: T3, OR5L1 (Homo sapiens) (UniProt Q8NGL2)
T3 sequence (whole entry): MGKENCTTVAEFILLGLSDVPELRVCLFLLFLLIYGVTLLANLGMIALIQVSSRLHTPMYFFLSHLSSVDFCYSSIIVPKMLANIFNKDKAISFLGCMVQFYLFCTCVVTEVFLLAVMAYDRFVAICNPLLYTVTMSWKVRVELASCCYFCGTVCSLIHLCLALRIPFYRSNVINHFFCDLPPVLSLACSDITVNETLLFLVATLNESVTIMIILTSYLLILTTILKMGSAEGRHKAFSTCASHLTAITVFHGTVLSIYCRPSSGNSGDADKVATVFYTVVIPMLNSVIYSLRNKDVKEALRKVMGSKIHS
In short: as §1

OR5L2 (Homo sapiens) = target: T4, OR5L2 (Homo sapiens) (UniProt Q8NGL0)
T4 sequence (whole entry): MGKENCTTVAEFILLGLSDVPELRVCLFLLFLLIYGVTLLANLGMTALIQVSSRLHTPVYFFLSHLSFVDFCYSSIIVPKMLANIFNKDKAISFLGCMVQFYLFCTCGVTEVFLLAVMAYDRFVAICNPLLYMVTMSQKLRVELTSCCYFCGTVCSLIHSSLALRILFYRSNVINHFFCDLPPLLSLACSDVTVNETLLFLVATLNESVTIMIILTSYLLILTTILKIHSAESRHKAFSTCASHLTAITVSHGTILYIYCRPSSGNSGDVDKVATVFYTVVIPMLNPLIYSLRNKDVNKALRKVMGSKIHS
In short: as §1

OR5M1 (Homo sapiens) = target: T5, OR5M1 (Homo sapiens) (UniProt Q8NGP8)
T5 sequence (whole entry): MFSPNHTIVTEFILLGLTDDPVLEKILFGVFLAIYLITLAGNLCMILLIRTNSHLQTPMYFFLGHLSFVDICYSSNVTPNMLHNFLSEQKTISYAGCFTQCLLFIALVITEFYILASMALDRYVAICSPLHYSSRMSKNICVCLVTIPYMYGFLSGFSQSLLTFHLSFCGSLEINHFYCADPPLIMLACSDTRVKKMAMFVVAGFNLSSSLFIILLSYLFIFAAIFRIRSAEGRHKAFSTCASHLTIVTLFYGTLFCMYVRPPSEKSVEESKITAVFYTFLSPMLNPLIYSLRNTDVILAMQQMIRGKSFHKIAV
In short: as §1

OR5M1 T295R M301I = test system: T6, OR5M1 T295R M301I
T6 sequence (whole entry): T5 sequence (whole entry) with T295R, M301I
In short: as §1

OR5M10 (Homo sapiens) = target: T7, OR5M10 (Homo sapiens) (UniProt Q6IEU7)
T7 sequence (whole entry): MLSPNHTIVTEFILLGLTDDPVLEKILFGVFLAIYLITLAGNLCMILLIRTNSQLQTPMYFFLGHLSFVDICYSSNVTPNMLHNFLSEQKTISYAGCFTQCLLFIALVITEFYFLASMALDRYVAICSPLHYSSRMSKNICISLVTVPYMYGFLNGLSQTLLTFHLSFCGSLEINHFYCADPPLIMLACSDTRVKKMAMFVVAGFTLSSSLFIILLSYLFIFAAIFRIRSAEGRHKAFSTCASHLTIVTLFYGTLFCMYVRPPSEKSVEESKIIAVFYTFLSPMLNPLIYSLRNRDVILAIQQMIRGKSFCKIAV
In short: as §1

OR5M11 (Homo sapiens) = target: T8, OR5M11 (Homo sapiens) (UniProt Q96RB7)
T8 sequence (whole entry): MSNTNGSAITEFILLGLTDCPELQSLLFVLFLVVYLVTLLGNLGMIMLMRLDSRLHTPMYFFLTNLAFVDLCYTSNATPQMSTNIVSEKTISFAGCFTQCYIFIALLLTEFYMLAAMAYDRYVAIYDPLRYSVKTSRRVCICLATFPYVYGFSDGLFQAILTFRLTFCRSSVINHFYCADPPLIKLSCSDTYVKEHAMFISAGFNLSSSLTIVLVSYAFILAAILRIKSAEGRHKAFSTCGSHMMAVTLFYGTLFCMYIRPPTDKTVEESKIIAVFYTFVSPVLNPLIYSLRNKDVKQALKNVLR
In short: as §1

OR5M3 (Homo sapiens) = target: T9, OR5M3 (Homo sapiens) (UniProt Q8NGP4)
T9 sequence (whole entry): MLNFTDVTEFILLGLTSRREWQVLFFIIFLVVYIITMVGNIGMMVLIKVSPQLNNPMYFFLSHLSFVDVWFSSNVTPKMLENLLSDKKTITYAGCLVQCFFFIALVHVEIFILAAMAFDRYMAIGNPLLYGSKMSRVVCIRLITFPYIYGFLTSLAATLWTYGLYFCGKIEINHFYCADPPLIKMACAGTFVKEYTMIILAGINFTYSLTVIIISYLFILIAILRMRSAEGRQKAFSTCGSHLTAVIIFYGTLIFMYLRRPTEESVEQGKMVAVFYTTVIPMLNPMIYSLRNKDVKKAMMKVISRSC
In short: as §1

OR5M3 N3Y A156T = test system: T10, OR5M3 N3Y A156T
T10 sequence (whole entry): T9 sequence (whole entry) with N3Y, A156T
In short: as §1

OR5M8 (Homo sapiens) = target: T11, OR5M8 (Homo sapiens) (UniProt Q8NGP6)
T11 sequence (whole entry): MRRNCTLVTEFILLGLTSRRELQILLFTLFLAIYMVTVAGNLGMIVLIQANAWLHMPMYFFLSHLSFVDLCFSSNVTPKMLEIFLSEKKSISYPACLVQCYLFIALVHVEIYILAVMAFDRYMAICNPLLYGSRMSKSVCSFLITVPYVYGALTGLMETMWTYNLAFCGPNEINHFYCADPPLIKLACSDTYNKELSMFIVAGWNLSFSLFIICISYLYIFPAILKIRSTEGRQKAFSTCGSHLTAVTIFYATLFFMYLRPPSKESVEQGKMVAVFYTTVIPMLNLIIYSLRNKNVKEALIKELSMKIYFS
In short: as §1

OR5M9 (Homo sapiens) = target: T12, OR5M9 (Homo sapiens) (UniProt Q8NGP3)
T12 sequence (whole entry): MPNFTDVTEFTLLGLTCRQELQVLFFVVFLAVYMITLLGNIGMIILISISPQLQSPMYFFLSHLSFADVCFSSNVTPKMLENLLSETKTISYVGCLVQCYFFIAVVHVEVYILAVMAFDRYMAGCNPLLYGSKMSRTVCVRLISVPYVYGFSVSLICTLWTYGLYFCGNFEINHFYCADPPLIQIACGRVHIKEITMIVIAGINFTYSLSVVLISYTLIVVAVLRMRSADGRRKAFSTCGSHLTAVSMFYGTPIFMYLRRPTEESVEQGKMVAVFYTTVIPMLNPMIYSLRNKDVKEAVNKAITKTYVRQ
In short: as §1

OR5MA L2F C311H = test system: T13, OR5MA L2F C311H
T13 sequence (whole entry): T7 sequence (whole entry) with L2F, C311H
In short: as §1

OR5MA L2F Q54H C311H = test system: T14, OR5MA L2F Q54H C311H
T14 sequence (whole entry): T7 sequence (whole entry) with L2F, Q54H, C311H
In short: as §1

OR5P2 (Homo sapiens) = target: T15, OR5P2 (Homo sapiens) (UniProt Q8WZ92)
T15 sequence (whole entry): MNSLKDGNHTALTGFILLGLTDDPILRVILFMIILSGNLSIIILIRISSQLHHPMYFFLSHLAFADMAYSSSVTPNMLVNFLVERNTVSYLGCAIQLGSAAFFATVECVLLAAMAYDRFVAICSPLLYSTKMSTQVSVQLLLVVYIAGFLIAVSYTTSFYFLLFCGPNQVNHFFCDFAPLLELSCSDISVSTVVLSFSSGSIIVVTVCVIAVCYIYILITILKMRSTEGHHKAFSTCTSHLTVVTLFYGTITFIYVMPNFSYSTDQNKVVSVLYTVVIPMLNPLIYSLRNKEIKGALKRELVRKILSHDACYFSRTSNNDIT
In short: as §1

OR5P3 (Homo sapiens) = target: T16, OR5P3 (Homo sapiens) (UniProt Q8WZ94)
T16 sequence (whole entry): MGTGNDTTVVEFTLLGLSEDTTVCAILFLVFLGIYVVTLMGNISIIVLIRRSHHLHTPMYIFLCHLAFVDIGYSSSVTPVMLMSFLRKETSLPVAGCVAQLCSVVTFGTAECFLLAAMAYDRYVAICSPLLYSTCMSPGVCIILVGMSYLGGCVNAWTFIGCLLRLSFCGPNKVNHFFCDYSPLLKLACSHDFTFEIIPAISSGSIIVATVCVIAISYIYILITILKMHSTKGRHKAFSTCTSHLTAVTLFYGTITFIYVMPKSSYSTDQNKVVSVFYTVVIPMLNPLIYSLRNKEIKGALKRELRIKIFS
In short: as §1

OR5P3 L301R = test system: T17, OR5P3 L301R
T17 sequence (whole entry): T16 sequence (whole entry) with L301R
In short: as §1

OR5R1 C122R S128G F184L = test system: T18, OR5R1 C122R S128G F184L
T18 sequence (whole entry): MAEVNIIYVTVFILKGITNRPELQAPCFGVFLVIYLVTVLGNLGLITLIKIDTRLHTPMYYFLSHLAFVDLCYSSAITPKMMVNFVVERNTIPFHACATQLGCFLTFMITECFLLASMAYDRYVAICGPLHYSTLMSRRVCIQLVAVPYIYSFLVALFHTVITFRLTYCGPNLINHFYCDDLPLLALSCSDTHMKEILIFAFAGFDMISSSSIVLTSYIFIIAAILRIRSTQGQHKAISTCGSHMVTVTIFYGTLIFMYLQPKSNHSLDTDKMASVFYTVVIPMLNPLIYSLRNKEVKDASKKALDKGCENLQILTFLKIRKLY
In short: as §1

OR5T1 (Homo sapiens) = target: T19, OR5T1 (Homo sapiens) (UniProt Q8NG75)
T19 sequence (whole entry): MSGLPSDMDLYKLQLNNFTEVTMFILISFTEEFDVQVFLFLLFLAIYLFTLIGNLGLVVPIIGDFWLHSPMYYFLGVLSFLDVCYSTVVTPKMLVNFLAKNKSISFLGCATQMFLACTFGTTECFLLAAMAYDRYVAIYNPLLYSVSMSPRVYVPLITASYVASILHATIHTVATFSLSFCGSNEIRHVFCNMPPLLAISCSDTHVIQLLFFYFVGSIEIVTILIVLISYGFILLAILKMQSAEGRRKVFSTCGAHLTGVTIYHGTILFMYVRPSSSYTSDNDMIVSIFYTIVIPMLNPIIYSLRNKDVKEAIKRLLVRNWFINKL
In short: as §1

OR5T2 (Homo sapiens) = target: T20, OR5T2 (Homo sapiens) (UniProt Q8NGG2)
T20 sequence (whole entry): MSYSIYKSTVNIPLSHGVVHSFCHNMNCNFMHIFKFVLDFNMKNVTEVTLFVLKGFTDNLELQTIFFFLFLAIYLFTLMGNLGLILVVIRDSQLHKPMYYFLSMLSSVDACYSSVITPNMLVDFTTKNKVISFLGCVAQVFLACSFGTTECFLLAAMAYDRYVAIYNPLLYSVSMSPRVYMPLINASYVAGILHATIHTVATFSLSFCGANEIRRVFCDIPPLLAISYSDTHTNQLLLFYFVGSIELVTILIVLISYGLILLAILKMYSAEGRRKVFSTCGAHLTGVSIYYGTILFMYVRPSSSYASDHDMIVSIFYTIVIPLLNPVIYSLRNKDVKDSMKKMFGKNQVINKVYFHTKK
In short: as §1

Measured: odorant receptor agonist call

CC1=C(O)C(=O)OC1C (stereo unspecified)
inactive: all assays above

CCCCCC(S)C(C)CO (stereo unspecified)
not listed: OR5M1 T295R M301I | OR5M3 N3Y A156T | OR5MA L2F C311H | OR5MA L2F Q54H C311H | OR5P3 L301R | OR5R1 C122R S128G F184L
inactive: all other assays above

Cc1cncc(C)n1
inactive: OR5K3 (Homo sapiens) | OR5K4 (Homo sapiens)

CC(=O)c1nccnc1C
inactive: OR5K3 (Homo sapiens) | OR5K4 (Homo sapiens)

COc1nccnc1C(C)C
inactive: OR5K3 (Homo sapiens) | OR5K4 (Homo sapiens) | OR5M3 (Homo sapiens)
